Assay outcomes deposited in PubChem by several laboratories.
The list is not random: actives were taken first. Their share in the collection is about 1.9%.
MT1-MMP act inh = blockers of MT1-MMP proenzyme processing, primary screen, HT1080 RFP-PRO-GFP cells, GFP/RFP fluorescence. Matrix metalloproteinase-14 (Homo sapiens), P50281. GFP/RFP ratio fluorescence, overnight; percent of plate control window, DMSO zero. GFP/RFP ratio change, % at 20 µM. 360,000 tested, 0.061% active. AID 651647, 2012;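 active = GFP/RFP ratio change of at least 30% with cell ATP level not reduced by more than half and red fluorescence within 50% of control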
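Assay system: HT1080 cells carrying an RFP-PRO-GFP reporter | Dosing: Single dose of 20 µM compound, 1% DMSO final | Incubation: Cells overnight before dosing, compound overnight, 37 °C, 5% CO2 | Evaluation: GFP/RFP fluorescence ratio | Control set: DMSO and RFP-L50D-GFP cell wells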
Rev-erbA mod = modulators of Rev-erb alpha DNA binding, primary screen, biochemical, FITC-DNA, fluorescence polarization, uHTS; Nuclear receptor subfamily 1 group D member 1 (Homo sapiens), P20393; Rev-erbα–FITC-DNA binding, 90 min; activity, % at 10 µM; 370,000 tested, 0.79% active; AID 1259318, 2017;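 active = activity above about 14%, limit read from the data; passing the limit was not always enough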
Target sequence (P20393 whole entry, looked up): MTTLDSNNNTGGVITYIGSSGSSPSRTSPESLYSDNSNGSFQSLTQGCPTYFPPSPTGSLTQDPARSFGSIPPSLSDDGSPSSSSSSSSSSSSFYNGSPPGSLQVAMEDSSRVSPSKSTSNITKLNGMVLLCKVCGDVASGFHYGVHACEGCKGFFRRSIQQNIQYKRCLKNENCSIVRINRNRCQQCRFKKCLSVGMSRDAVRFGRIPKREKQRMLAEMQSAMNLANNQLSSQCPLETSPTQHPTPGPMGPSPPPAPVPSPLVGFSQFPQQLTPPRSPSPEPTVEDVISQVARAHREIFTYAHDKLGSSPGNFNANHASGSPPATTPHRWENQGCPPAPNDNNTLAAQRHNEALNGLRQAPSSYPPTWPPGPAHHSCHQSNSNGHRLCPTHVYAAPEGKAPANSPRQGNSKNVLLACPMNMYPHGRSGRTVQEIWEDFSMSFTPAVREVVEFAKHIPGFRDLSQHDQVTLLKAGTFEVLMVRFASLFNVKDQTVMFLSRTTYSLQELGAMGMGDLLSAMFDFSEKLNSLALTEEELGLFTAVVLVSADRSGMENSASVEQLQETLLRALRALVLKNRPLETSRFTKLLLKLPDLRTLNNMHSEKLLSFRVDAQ
PG9 Ab binder = binders of HIV-1 gp120 antibody PG9, primary screen, biochemical, TR-FRET | 360,000 tested, 0.43% active | HIV-1 gp120 / PG9 antibody interaction | TR-FRET gp120-PG9 antibody binding | inhibition, % at 6.7 µM; in the data active = inhibition above about 8.5%
NR2E3 ag-1 = inhibitors of NR2E3-RetCOR corepressor binding, primary screen, NR2E3 agonist project, biochemical, TR-FRET, GST-NR2E3, biotin-RetCOR; Photoreceptor-specific nuclear receptor (Homo sapiens), Q9Y5X4; 1536-well; inhibition of corepressor binding, % at 4.78 µM; 320,000 tested, 0.12% active; AID 2300, 2010;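 active = percent inhibition above the cutoff of mean plus 3 SD of all tested compounds, set per screening campaign, cut at about 20% in these data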
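Material: NR2E3–RetCOR corepressor complex | Quantity: 1.35 nM GST-tagged NR2E3 final | Schedule: 5 h at 4 °C | Replication: Singlicate compound wells | Reagent: RetCOR corepressor, biotinylated, 7 nM | Controls: Biotin wells as high control, 0.6% DMSO wells as low control | Signal: TR-FRET, Eu(K)-anti-GST donor, streptavidin-D2 acceptor, ex 340, em 617/671 nm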
NR2E3 ag-2 = NR2E3 agonists in two-hybrid cells, primary screen, cell-based, luminescence, CHO-S, Gal4-NCOR/VP16-NR2E3; 360,000 tested, 0.35% active; luciferase; Photoreceptor-specific nuclear receptor (Homo sapiens), Q9Y5X4; inhibition of corepressor binding, % at 3.98 µM; AID 602229, 2012;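 active = inhibition above the mean of all tested compounds plus 3 SD, cut at about 70% in these data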;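 also: higher means lower luciferase signal from less NR2E3 corepressor binding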
SKN-1 block = suppressors of acrylamide-induced Pgst-4::GFP reporter in worms, primary screen, SKN-1 inhibitor project, whole organism, uHTS, GFP/RFP fluorescence ratio, strain VP596; C. elegans VP596 Pgst-4::GFP/RFP ratio, 24 h; inhibition, % at 21.8 µM; 360,000 tested, 0.49% active;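 active = interference check ratio from 0.5 to 1.5 plus GFP to RFP signal ratio inhibition reaching or exceeding a fixed threshold, cut at about 30% in these data, passing the limit was not always enough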
NR2E3 ag conf = NR2E3 agonist confirmation in cells, cell-based, luminescence, CHO-S two-hybrid; shares compounds with NR2E3 ag-2; CHO-S mammalian two-hybrid NR2E3-NCOR, luciferase luminescence; inhibition, % at 3.98 µM; 2,300 tested, 51% active; AID 624378, 2012;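 active = average inhibition above a cutoff equal to the mean inhibition of all tested compounds plus one SD, cut at about 70% in these data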
GAL4-VP16 luc = GAL4-VP16 reporter modulators, confirmation, counter-screen for NR2E3 agonist project, cell-based, luminescence, CHO-S, high throughput. 2,300 tested, 29% active. CHO-S GAL4-VP16 luciferase reporter. inhibition, % at 3.98 µM. shares compounds with NR2E3 ag-2;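 active = mean inhibition above a cutoff equal to the average over all tested compounds plus one standard deviation, cut at about 70% in these data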;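 also: luciferase from a UAS reporter driven by GAL4-VP16 transactivation; higher means less reporter light so more repression of VP16 activity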
Hits are given with their value; i = inactive; nt = no result given.

SMILES	MT1-MMP act inh	Rev-erbA mod	PG9 Ab binder	NR2E3 ag-1	NR2E3 ag-2	SKN-1 block	NR2E3 ag conf	GAL4-VP16 luc
Oc1cc(Cl)c(Cl)c(Cl)c1Cl	i	i	i	nt	73.9	i	i	74.9
CCOC(=O)[C@]12Cc3cc(Cl)ccc3[C@H]1N(C)C(=O)c1ccccc12	i	i	i	nt	i	i	nt	nt
O=c1[nH]c2ccccc2n1C1CCN(C(c2ccccc2OC(F)(F)F)c2nnnn2-c2ccc3c(c2)OCCO3)CC1 (stereo not drawn)	i	i	i	nt	i	i	i	i
COC(=O)C(c1ccccc1)C1CCCCN1 (stereo not drawn)	nt	i	nt	nt	nt	nt	nt	nt
CC1=C(O)C(=O)C=C2C1=CC=C1C2(C)CCC2(C)C3CC(C)(C(=O)O)CCC3(C)CCC12C (stereo not drawn)	i	i	i	nt	99.2	i	95.2	76.6
COP(=S)(OC)Oc1cc(Cl)c(Cl)cc1Cl	nt	i	nt	nt	nt	nt	nt	nt
C=C(C)C1CNC(C(=O)O)C1CC(=O)O (stereo not drawn)	nt	i	nt	nt	nt	nt	nt	nt
O=C1NC2C(O)C(O)C(O)C(O)C2c2cc3c(c(O)c21)OCO3 (stereo not drawn)	i	i	i	nt	98.8	i	98.5	98.7
Cn1cc(C=C2C(=O)NC(=O)NC2=O)c2ccccc21	i	i	i	i	i	i	nt	nt
O=C1NC2C(=CC(O)C(O)C2O)c2cc3c(cc21)OCO3 (stereo not drawn)	i	i	i	nt	100.2	39.9	100.5	97.2
C=C1CC2C(CC[C@]3(C)C(=O)CCC23)[C@@]2(C)C=CC(=O)C=C12 (stereo partly drawn)	nt	i	nt	nt	nt	nt	nt	nt
O=C(NC(=O)c1c(F)cccc1F)Nc1cc(Cl)c(OC(F)(F)C(F)C(F)(F)F)cc1Cl (stereo not drawn)	nt	i	nt	nt	nt	nt	nt	nt
O=c1n(Cl)c(=O)n(Cl)c(=O)n1Cl	nt	i	nt	nt	nt	nt	nt	nt
C[C@H]1C[C@@H](C)C(=O)[C@@H]([C@H](O)CC2CC(=O)NC(=O)C2)C1	i	i	i	i	101.3	i	100.0	94.1
O=c1cccc2n1C[C@H]1CNC[C@H]2C1	nt	i	nt	nt	nt	nt	nt	nt
CCN(CC)C(=O)c1ccc(NC(=O)c2cccc(S(=O)(=O)N3CCN(Cc4ccccc4)CC3)c2)cc1	i	i	i	i	i	i	i	i
C[C@H]1CCC/C=C/[C@@H]2C[C@H](O)C[C@H]2[C@@H](O)/C=C/C(=O)O1	i	i	i	nt	85.8	i	98.4	i
COc1cccc(C(c2nnnn2-c2ccc3c(c2)OCCO3)N2CCC(n3c(=O)[nH]c4ccccc43)CC2)c1OC (stereo not drawn)	i	i	i	nt	i	i	i	i
CCCC(C)C1(CC)C(=O)N=C(S)NC1=O (stereo not drawn)	nt	i	nt	nt	nt	nt	nt	nt
CCOC(=O)[C@]12Cc3cc(Cl)ccc3[C@H]1N(C1CCCCC1)C(=O)c1ccccc12	i	nt	nt	nt	i	i	96.5	i
CC(=O)OCC12CC(OC(=O)CC(C)C)C(C)=CC1OC1C(O)C(OC(C)=O)C2(C)C12CO2 (stereo not drawn)	i	i	i	nt	100.6	i	99.8	99.4
O=C1Nc2ccccc2/C1=C/c1nc2ccccc2c(=O)n1-c1ccc(O)cc1	i	i	i	i	i	i	nt	nt
COC(=O)C1C(c2ccccc2)CC2CCC1N2C (stereo not drawn)	nt	i	i	nt	nt	nt	nt	nt
CSCCC(c1nnnn1-c1ccc2c(c1)OCCO2)N1CCC(n2c(=O)[nH]c3ccccc32)CC1 (stereo not drawn)	i	i	i	nt	i	i	i	i
CNC(=O)Oc1ccc(-c2cn3cc(Cl)ccc3n2)cc1	i	i	i	i	i	i	nt	nt
SMILES	MT1-MMP act inh	Rev-erbA mod	PG9 Ab binder	NR2E3 ag-1	NR2E3 ag-2	SKN-1 block	NR2E3 ag conf	GAL4-VP16 luc
O=C1Nc2ccccc2/C1=C/c1cnc[nH]1	i	i	i	i	i	i	i	i
CCOC(=O)[C@]12Cc3cc(Cl)ccc3[C@H]1N(CC(=O)OC)C(=O)c1ccccc12	i	nt	nt	nt	i	i	i	i
CC(C)NC(C)C	nt	i	nt	nt	nt	nt	nt	nt
O=C1NC2C(=CC(O)C(O)C2O)c2cc3c(c(O)c21)OCO3 (stereo not drawn)	i	i	i	nt	101.5	55.4	100.4	99.3
COc1ccc2c(c1)/C(=C/c1cnc[nH]1)C(=O)N2	i	i	i	i	80.8	i	85.6	i
CC1CC(C)CC(C)C(O)C(C#N)=CC=CCC(C2CCCC2C(=O)O)OC(=O)CC(O)C(C)C1 (stereo not drawn)	i	i	i	nt	102.1	i	100.7	99.9
CNc1ccc(C(=O)CC(O)CCC(C)C2OC(=O)CC(O)CC(=O)CC(O)CC(O)CC(O)CC(O)CC3(O)CC(O)C(C(=O)OC)C(CC(O[C@@H]4O[C@H](C)[C@@H](O)[C@H](N)[C@@H]4O)/C=C/C=C/C=C/C=C/C=C/C=C/C=C/C2C)O3)cc1 (stereo partly drawn)	nt	i	nt	nt	nt	nt	nt	nt
O=C(Nc1ccc(Br)cc1)c1cc(Br)cc(Br)c1O	nt	i	nt	nt	nt	nt	nt	nt
COc1ccc(C[C@H]2NC[C@H](O)[C@H]2OC(C)=O)cc1	i	i	i	i	103.7	i	98.9	98.7
CC(=O)O[C@H]1C[C@H](O[C@H]2[C@@H](O)C[C@H](O[C@H]3[C@@H](O)C[C@H](O[C@H]4CC[C@@]5(C)C(CCC6C5C[C@@H](O)[C@]5(C)[C@@H](C7=CC(=O)OC7)CC[C@]65O)C4)O[C@@H]3C)O[C@@H]2C)O[C@H](C)[C@H]1O[C@@H]1O[C@H](CO)[C@@H](O)[C@H](O)[C@H]1O (stereo partly drawn)	nt	i	nt	nt	nt	nt	nt	nt
CCOc1ccc(-c2c(C)n(-c3ccc(OCC)cc3)c3[n+]2CCCCC3)cc1	i	i	i	i	i	i	97.0	i
C[C@H](N)[C@H](O)c1ccc(O)c(O)c1	nt	i	nt	nt	nt	nt	nt	nt
COC(C)(C)CCC[C@H](C)C/C=C/C(C)=C/C(=O)OC(C)C	nt	i	nt	nt	nt	nt	nt	nt
O=c1[nH]sc2cc(F)ccc12	i	i	i	nt	i	i	i	i
CCN(CC)c1ccc(/C=C2/C(=O)NC(=O)N(CC3CCCO3)C2=O)cc1 (stereo not drawn)	i	i	i	i	i	i	nt	nt
COc1cc(/C=N/NP(=S)(c2ccccc2)c2ccccc2)ccc1O	i	i	i	i	i	i	nt	nt
CCOc1ccc(-n2c(-c3ccoc3)nc3ccccc3c2=O)cc1	i	i	i	i	i	i	nt	nt
CCCCN1C(=O)/C(=C\c2ccco2)C(=O)N(CCc2ccccc2)C1=O	i	i	i	i	i	i	nt	nt
